For 36 compounds, viability results are on record in PubChem BioAssay AID822 (SRMLSC, 2007).

Molecules are shown by their SMILES. Calls of active or inactive are those of the source.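 Rule for the calls: active = half-maximal effective dose for blocking growth of human endothelial cells at most 100 µM; inactive = the rest.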

The nature of the first assay: HUVEC proliferation inhibition, dose response, cell-based, ATP luminescence (AID 822).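 Note: cells exposed to compound for 72 h before the ATP read; 100% = median luminescence of untreated cell-only control wells on each plate.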 Conditions: HUVEC proliferation, viability ATP luminescence; at 10 µM (top of the series). A digest of the protocol: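 Material – HUVEC · Amount – 1250 HUVEC cells seeded per well · Medium – EBM plus 2% FBS · Dosing – dose series 0.039 to 20 µM, DMSO 0.2% · Times – 72 h exposure, 37 °C · Detection – ATP luminescence · Read-out basis – % viability and fitted EC50 · Format – collagen-coated plates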
In the case of `COc1cccc(C(=O)Oc2c(CN3CCOCC3)cc(Cl)c3cccnc23)c1`, the viability was 84% (inactive).

The assay is the same for the next values; noted with them: HUVEC proliferation, viability ATP luminescence; at 20 µM (top of the series).
On to `C=CCn1c(SCC(=O)NC(=O)NCc2ccco2)nc2sc(CC)cc2c1=O`, for which the viability was 86.9% (inactive). On to `c1ccc2c(c1)oc1c(NCCCN3CCOCC3)ncnc12`, for which the viability was 96.1% (inactive). Turning to `COc1ccc2cc3cc(C(=O)NCCc4ccc(OC)c(OC)c4)oc3nc2c1`, the viability is 93.3% (inactive). Turning to `COc1cc2c(C(=O)NCc3ccc4c(c3)OCO4)cn(CC(C)C)c(=O)c2cc1OC`, the viability is 82.3% (inactive). In the case of `O=C(CC1SCCNC1=O)Nc1cc(Cl)cc(Cl)c1` (stereo unspecified), the viability is 96.6% (inactive). On to `Cc1ccc(-n2c(Cc3cccs3)nnc2SCC(=O)Nc2ccc(F)c(F)c2)cc1`, for which the viability was 82.4% (inactive). For the compound `Cc1ccc(Cn2c(=S)[nH]c3ccc(N4CCOCC4)cc3c2=O)o1`, the viability was 90.9% (inactive). The same measure, in the same setting: as for `Cc1cc(NC(=O)c2cccc(S(=O)(=O)N3CC(c4ccccc4)CC3=O)c2)no1` (stereo unspecified), the figure is 91.3% (inactive). On the same count and under the same terms, under `Cc1cc(Cl)ccc1OCCCC(N)=O` stands 94% (inactive); under `Cc1nc2ccccc2n1CCc1nc2c3ccccc3nc(SCC(=O)NCc3ccco3)n2n1`, 86.4% (inactive). For `COc1ccc(CCC(=O)N2CCN(C3CCCCC3)CC2)cc1`, the viability was 99.8% (inactive). Take `C=CCn1c(O)c(C2=c3ccccc3=NC2=O)s/c1=N/c1nccs1`: the viability was 85.2% (inactive). `COc1ccc(OC)c2sc(N3CCCCC3)nc12`: the viability was 88.4% (inactive). In the case of `O=C(Nc1ccc(-c2nc3c(ccc4ccccc43)o2)cc1)c1ccco1`, the viability is 90% (inactive). On the same count and under the same terms, under `O=C(Nc1cccnc1)c1ccc(Oc2ccccc2)cc1` stands 108% (inactive); under `COc1ccc(OC)c(S(=O)(=O)N(C)CC(=O)N2CCN(c3ccc(F)cc3)CC2)c1`, 100% (inactive). Same read-out and setting: as for `CCOc1cc(N2CCOCC2)c(OCC)cc1NC(=O)COc1ncnc2ccc(Br)cc12`, the figure is 91.2% (inactive). As for `Oc1ccc2oc3c(c2c1/C=N/n1cnnc1)CCCC3`, the viability was 88.2% (inactive).

With `CCn1c(Cc2ccc(OC)cc2)nnc1SCC(=O)Nc1cccc(C(=O)OC)c1`, the viability was 81.8% (inactive). Regarding `Cn1c(=O)c2cc(NCc3ccccc3)nnc2n(C)c1=O`, the viability was 92.6% (inactive).

As to `NC(=O)Cc1c[nH]c2cccc(O)c12`, the viability was 103% (inactive). Take `CC1(C)CC(=O)c2cc(C(=O)NCc3ccco3)c(=O)n(-c3ccc(Cl)cc3)c2C1`: the viability was 97.2% (inactive). Turning to `O=C(Cc1sc(-c2ccccc2Cl)nc1-c1ccccc1)Nc1ccc(F)cc1`, the viability is 83.5% (inactive). Consider `COc1ccc(OC)c(C(=O)CSc2nnc(-c3ccc(OC)c(OC)c3)o2)c1`, for which the viability was 86.2% (inactive). `CCCS(=O)(=O)N1CCC(C(=O)N2CCC3(CC2)OCCO3)CC1`: the viability is 99.1% (inactive). For `Cc1cc(C(=O)OC(C)C(=O)Nc2cccc(S(=O)(=O)N3CCOCC3)c2)c(C)o1` (stereo unspecified), the viability is 101% (inactive). Consider `CC1(C)CC(NC(=O)c2coc(=O)c(Br)c2)CC(C)(C)N1`, for which the viability was 81% (inactive). `O=C(CCSc1ccc(Cl)cc1)N1CCN(c2ncccn2)CC1`: the viability was 94.5% (inactive). Turning to `CSc1nncc(=O)[nH]1`, the viability is 96.7% (inactive). As for `N#CCC(=O)Nc1ncn(Cc2ccccc2Cl)n1`, the viability was 95.8% (inactive).

For the compound `CC(C)OC(=O)NCCOC(=O)Nc1cccc(Cl)c1`, the viability was 89.1% (inactive). Regarding `CNC(=O)Cn1c(=O)n(C)c2ccccc21`, the viability was 91.8% (inactive). As to `CN1C(=O)C(O)(CC(=O)c2cccc(-n3cccc3)c2)c2ccccc21` (stereo unspecified), the viability is 84.7% (inactive). Regarding `CCOc1ccc(OCc2ccc(C(=O)NCC3CCCO3)o2)cc1` (stereo unspecified), the viability was 116% (inactive). With `Nc1nc2ccccc2n1/N=C/c1ccc(-c2ccccc2)o1`, the viability is 90.9% (inactive).
